System: human
Assay: amount in urine after dosing (umol)
Outline: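 Data points giving concentration or amount against time came from published in vivo toxicokinetic studies and from two structured collections. PubMed searching, classifier screening and manual review located the studies. Most points were digitised from plot screenshots using WebPlotDigitizer, the rest were copied from tables, and all keep their reported units.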

CC(C)(C)O [tert-butyl alcohol]
amount in urine, inhalation, duration: 4 hr
Settings	dosed: ethyl tert-butyl ether	dosed: methyl tert-butyl ether
0 h, 4.5 ppm	–	0.221
0 h, 40.6 ppm	2.39	–
0.1079 h, 38.7 ppm	–	6.16
2 s, 4.5 ppm	0.655	–
5.895 h, 40.6 ppm	5.98	–
5.968 h, 4.5 ppm	1.15	–
6.052 h, 4.5 ppm	–	0.993
6.07 h, 38.7 ppm	–	7.53
11.89 h, 40.6 ppm	5.18	–
11.9 h, 4.5 ppm	–	0.993
11.92 h, 38.7 ppm	–	6.16
12.14 h, 4.5 ppm	0.764	–
17.89 h, 40.6 ppm	3.59	–
18.05 h, 4.5 ppm	0.545	0.221
18.09 h, 38.7 ppm	–	4.11
23.89 h, 40.6 ppm	1.59	–
23.9 h, 4.5 ppm	–	0.221
23.95 h, 38.7 ppm	–	2.74
24.02 h, 4.5 ppm	0.545	–
29.89 h, 40.6 ppm	1.39	–
30.05 h, 4.5 ppm	–	0.221
30.12 h, 38.7 ppm	–	4.11
30.19 h, 4.5 ppm	0.273	–
35.9 h, 4.5 ppm	–	0.11
35.97 h, 38.7 ppm	–	2.74
36.11 h, 40.6 ppm	0.598	–
42.11 h, 40.6 ppm	0.598	–
42.14 h, 38.7 ppm	–	0.685
48.11 h, 40.6 ppm	0.797	–
48.29 h, 4.5 ppm	0.0545	–
54.17 h, 38.7 ppm	–	0.685
71.95 h, 38.7 ppm	–	0.685
72.05 h, 40.6 ppm	0.199	–

dosed: methyl tert-butyl ether, oral
Settings	amount in urine
0 h, 5 mg	0.0137
5.859 h, 15 mg	0.646
6.163 h, 5 mg	0.274
12.01 h, 5 mg	0.233
12.04 h, 15 mg	0.568
17.9 h, 15 mg	0.329
18.18 h, 5 mg	0.123
24.08 h, 15 mg	0.292
24.24 h, 5 mg	0.0548
29.94 h, 15 mg	0.214
30.19 h, 5 mg	0.0685
36.12 h, 15 mg	0.136
36.25 h, 5 mg	0.0548
41.98 h, 15 mg	0.138
42.1 h, 5 mg	0.0137
48.05 h, 15 mg	0.101
54.02 h, 15 mg	0.143

Reference: EPA's CvTdb concentration-time database
